Values after ≈ are worked out from the molar mass of the structure shown. Active and inactive are the calls of the source. The calls are words filed in the database; no cut-off is given here. Non-standard residues stand in square brackets, D forms with d. Residues, ends and D or L forms follow the SMILES beside them. *: point of attachment. 2Nal = N[C@@H](Cc1ccc2ccccc2c1)C(=O)O; Mtr = COc1cc(C)c(S(=O)(=O)*)c(C)c1C; Piperidide = C1CCN(*)CC1
Key:
Vasopressin V1b receptor [1] = biological target: T1, Vasopressin V1b receptor (Homo sapiens, UniProt P47901); test: Displacement of [3H]-AVP from human vasopressin V1B receptor expressed in CHO cells; format: cell-based
T1 sequence (P47901 whole entry): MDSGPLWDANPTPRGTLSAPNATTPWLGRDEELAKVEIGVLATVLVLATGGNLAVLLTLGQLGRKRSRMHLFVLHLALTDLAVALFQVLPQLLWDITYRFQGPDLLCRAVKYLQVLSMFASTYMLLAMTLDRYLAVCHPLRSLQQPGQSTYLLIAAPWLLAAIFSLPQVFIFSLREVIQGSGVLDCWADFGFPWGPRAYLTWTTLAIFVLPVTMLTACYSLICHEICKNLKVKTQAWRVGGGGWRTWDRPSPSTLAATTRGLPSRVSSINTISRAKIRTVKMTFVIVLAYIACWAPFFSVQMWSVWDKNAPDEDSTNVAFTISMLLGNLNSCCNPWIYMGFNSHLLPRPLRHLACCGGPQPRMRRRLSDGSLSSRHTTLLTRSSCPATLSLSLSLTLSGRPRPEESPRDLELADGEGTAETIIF
Procedure, shortened: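 Whole-cell binding in CHO cells expressing human receptor, [³H]AVP tracer, increasing compound concentrations; nonspecific binding with 10 µM lysine vasopressin. Affinity (Ki) from non-linear regression of specific binding versus concentration; mean of at least 2 independent experiments run in duplicate.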

[2] = Solubility of the compound at pH 7.4; format: physicochemical; conditions: buffer
Procedure, shortened: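 Kinetic solubility measured at pH 7.4, reported in mg/L.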

Vasopressin V1b receptor [3] = biological target: T1, Vasopressin V1b receptor; test: Antagonist activity at human vasopressin V1B receptor expressed in CHO cells assessed as inhibition of AVP-induced calcium mobilisation by luciferase reporter gene assay; format: functional, cell-based
Oxytocin receptor = biological target: T2, Oxytocin receptor (Homo sapiens, UniProt P30559); test: Displacement of [3H]oxytocin from human oxytocin receptor expressed in CHO cells; format: cell-based
T2 sequence (P30559 whole entry): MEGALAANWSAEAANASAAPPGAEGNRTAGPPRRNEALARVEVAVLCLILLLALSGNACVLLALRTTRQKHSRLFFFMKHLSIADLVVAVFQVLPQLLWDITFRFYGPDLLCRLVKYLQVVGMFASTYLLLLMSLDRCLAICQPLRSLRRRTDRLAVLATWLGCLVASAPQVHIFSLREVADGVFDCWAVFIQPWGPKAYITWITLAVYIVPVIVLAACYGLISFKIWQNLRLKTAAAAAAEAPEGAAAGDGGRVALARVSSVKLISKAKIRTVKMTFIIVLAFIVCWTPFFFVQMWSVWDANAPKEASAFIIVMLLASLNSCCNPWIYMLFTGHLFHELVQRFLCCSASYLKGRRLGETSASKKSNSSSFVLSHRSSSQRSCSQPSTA
Procedure, shortened: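 Intact CHO cells expressing human receptor incubated with [³H]oxytocin plus increasing compound concentrations; 10 µM oxytocin defines nonspecific binding. Ki obtained by non-linear regression of specific binding against compound concentration; values averaged from at least 2 independent duplicate experiments.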

Vasopressin V2 receptor = Vasopressin V2 receptor (Homo sapiens, UniProt P30518); test: Displacement of [3H]-AVP from human vasopressin V2 receptor expressed in CHO cell membranes
Chain of Vasopressin V2 receptor (P30518 whole entry): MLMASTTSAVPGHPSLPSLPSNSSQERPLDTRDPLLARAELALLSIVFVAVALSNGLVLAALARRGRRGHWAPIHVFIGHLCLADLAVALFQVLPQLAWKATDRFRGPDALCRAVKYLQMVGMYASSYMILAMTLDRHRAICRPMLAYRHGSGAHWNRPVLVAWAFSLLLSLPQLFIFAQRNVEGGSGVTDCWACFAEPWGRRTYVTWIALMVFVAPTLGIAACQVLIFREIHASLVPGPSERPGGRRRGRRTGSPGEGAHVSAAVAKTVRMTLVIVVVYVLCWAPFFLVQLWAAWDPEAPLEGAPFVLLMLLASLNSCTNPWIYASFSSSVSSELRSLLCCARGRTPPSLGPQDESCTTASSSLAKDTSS
Procedure, shortened: (§1)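 Membranes from CHO cells expressing the human receptor incubated with [³H]AVP and increasing compound concentrations. Nonspecific binding defined with 10 µM lysine vasopressin. Specific binding plotted against compound concentration; affinity derived by non-linear regression. Mean of at least 2 independent experiments in duplicate.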

[4] = Lipophilicity, log D of the compound at pH 7.4; format: physicochemical; conditions: buffer
Vasopressin V1a receptor = Vasopressin V1a receptor (Homo sapiens, UniProt P37288); test: Displacement of [3H]-AVP from human vasopressin V1A receptor expressed in CHO cell membranes; procedure, shortened: as §1
Chain of Vasopressin V1a receptor (P37288 whole entry): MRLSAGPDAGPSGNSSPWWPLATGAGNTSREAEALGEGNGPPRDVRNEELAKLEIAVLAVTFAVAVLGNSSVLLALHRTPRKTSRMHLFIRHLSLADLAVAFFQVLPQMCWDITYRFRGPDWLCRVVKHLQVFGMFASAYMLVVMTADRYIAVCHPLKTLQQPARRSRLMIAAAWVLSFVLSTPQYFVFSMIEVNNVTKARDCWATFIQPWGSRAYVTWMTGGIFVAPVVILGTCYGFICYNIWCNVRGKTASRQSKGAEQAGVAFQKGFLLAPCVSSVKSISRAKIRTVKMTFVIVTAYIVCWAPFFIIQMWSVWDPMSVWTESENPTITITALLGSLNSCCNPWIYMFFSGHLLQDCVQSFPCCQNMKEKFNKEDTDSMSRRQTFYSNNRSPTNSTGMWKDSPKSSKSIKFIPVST

[5] = biological target: 5-hydroxytryptamine receptor 6 (Homo sapiens) (UniProt P50406); test: Binding affinity to 5HT6 receptor
Chain of 5-hydroxytryptamine receptor 6 (Homo sapiens) (P50406 whole entry): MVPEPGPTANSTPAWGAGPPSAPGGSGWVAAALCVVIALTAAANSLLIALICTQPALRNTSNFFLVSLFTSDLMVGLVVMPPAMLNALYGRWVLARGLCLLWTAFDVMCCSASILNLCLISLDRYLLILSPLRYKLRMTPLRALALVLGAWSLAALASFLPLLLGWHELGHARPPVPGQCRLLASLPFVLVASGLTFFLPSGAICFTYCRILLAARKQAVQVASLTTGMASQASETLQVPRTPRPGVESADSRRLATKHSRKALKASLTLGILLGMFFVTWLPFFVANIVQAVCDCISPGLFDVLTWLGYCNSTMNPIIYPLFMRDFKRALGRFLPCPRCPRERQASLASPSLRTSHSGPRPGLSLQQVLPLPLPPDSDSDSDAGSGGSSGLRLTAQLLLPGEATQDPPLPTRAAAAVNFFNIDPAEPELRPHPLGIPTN

## COc1cc(C)c(S(=O)(=O)N[C@@H](Cc2ccccc2)C(=O)NCCCN2CCC(C)CC2)c(C)c1C
Vasopressin V1b receptor [1]
  Ki: 2500 nM

## COc1cc(C)c(S(=O)(=O)N[C@@H](Cc2ccccc2)C(=O)N[C@@H](Cc2ccc3ccccc3c2)C(=O)N2CCCCC2)c(C)c1C (Mtr-Phe-[2Nal]-Piperidide)
Vasopressin V1b receptor [1]
  Ki: > 10000 nM

## COc1cc(C)c(S(=O)(=O)N[C@@H](Cc2ccccc2)C(=O)NCCCN2CCN(C)CC2)c(C)c1C
Vasopressin V1b receptor [1]
  Ki: 250 nM

## COc1cc(C)c(S(=O)(=O)N[C@@H](Cc2ccccc2)C(=O)NCCN2CCN(C)CC2)c(C)c1C
Vasopressin V1b receptor [1]
  Ki: 500 nM

## COc1cc(C)c(S(=O)(=O)N[C@@H](Cc2ccccc2)C(=O)N[C@@H](Cc2ccccc2)C(=O)N2CCCCC2)c(C)c1C
Vasopressin V1b receptor [1]
  Ki: 630 nM

## COc1ccc(S(=O)(=O)n2c(C)c(C(=O)NCCCN3CCN(C)CC3)c3ccccc32)c(C)c1C
Vasopressin V1b receptor [1]
  Ki: 560 nM

## COc1ccc(S(=O)(=O)n2c(C)c(CC(=O)N(C)CCc3ccccn3)c3cc(F)ccc32)c(C)c1C
Vasopressin V1b receptor [1]
  Ki: 260 nM

## COc1ccc(S(=O)(=O)n2c(C)c(C(=O)N3CCCN(C)CC3)c3ccccc32)c(C)c1C
Vasopressin V1b receptor [1]
  Ki: 500 nM

## COc1ccc2c(c1)c(C(=O)N1CCCNCC1)c(C)n2S(=O)(=O)c1ccc(OC)c(C)c1C
[2]
  solubility: 72 µg/mL (≈ 148 µM)
Vasopressin V1b receptor [3]
  IC50: 371 nM
Oxytocin receptor
  Ki: > 10000 nM
Vasopressin V2 receptor
  Ki: > 10000 nM
[4]
  logD: 2
Vasopressin V1a receptor
  Ki: > 10000 nM
Vasopressin V1b receptor [1]
  Ki: 190 nM

## COc1cc(C)c(S(=O)(=O)N[C@@H](Cc2ccccc2)C(=O)N2CCCN(C)CC2)c(C)c1C
Vasopressin V1b receptor [1]
  Ki: 3200 nM

## COc1cc(C)c(S(=O)(=O)N[C@@H](Cc2ccccc2)C(=O)NCCCN2CCOCC2)c(C)c1C
Vasopressin V1b receptor [1]
  Ki: 10000 nM

## COc1ccc(S(=O)(=O)n2c(C)c(CC(=O)NCCCN3CCN(C)CC3)c3cc(F)ccc32)c(C)c1C
Vasopressin V1b receptor [1]
  Ki: 430 nM

## COc1ccc(S(=O)(=O)N2CC(C(=O)NCCCN3CCN(C)CC3)c3ccccc32)c(C)c1C (centres undefined)
[5]
  Activity: Active
Vasopressin V1b receptor [1]
  Ki: 1200 nM

## COc1cc(C)c(S(=O)(=O)N[C@@H](Cc2ccccc2)C(=O)NCC(=O)N2CCCCC2)c(C)c1C (Mtr-Phe-Gly-Piperidide)
Vasopressin V1b receptor [1]
  Ki: > 10000 nM

## COc1cc(C)c(S(=O)(=O)N[C@@H](Cc2ccccc2)C(=O)N[C@H](Cc2ccccc2)C(=O)N2CCCCC2)c(C)c1C
Vasopressin V1b receptor [1]
  Ki: > 10000 nM

## COc1cc(C)c(S(=O)(=O)N[C@@H](Cc2ccccc2)C(=O)N(C)CCCN2CCN(C)CC2)c(C)c1C
Vasopressin V1b receptor [1]
  Ki: 1000 nM

## COc1ccc(S(=O)(=O)n2c(C)c(C(=O)N3CCCNCC3)c3cc(C)ccc32)c(C)c1C
Vasopressin V1b receptor [1]
  Ki: 790 nM

## COc1ccc(S(=O)(=O)n2c(C)c(C(=O)N3CCCNCC3)c3cc(F)ccc32)c(C)c1C
Vasopressin V1b receptor [1]
  Ki: 310 nM

## COc1cc(C)c(S(=O)(=O)N[C@@H](Cc2ccccc2)C(=O)NC(Cc2ccc3c(N)nccc3c2)C(=O)N2CCCCC2)c(C)c1C (some centres undefined)
Vasopressin V1b receptor [1]
  Ki: 63 nM

## COc1ccc2c(c1)c(CC(=O)N1CCCNCC1)c(C)n2S(=O)(=O)c1ccc(OC)c(C)c1C
Oxytocin receptor
  Ki: 320 nM
Vasopressin V1b receptor [1]
  Ki: 180 nM

## COc1cc(C)c(S(=O)(=O)N[C@@H](Cc2ccccc2)C(=O)NCCCN(C)C)c(C)c1C
Vasopressin V1b receptor [1]
  Ki: 2000 nM

From ChEMBL document CHEMBL1777716, “Identification and optimisation of novel sulfonamide, selective vasopressin V1B receptor antagonists” (Bioorg Med Chem Lett, 2011)
